# Measurements from ChEMBL document CHEMBL4823270, “A first-in-class anticancer dual HDAC2/FAK inhibitors bearing hydroxamates/benzamides capped by pyridinyl-1,2,4-triazoles” (Eur J Med Chem, 2021).
# The source made the active and inactive calls. The calls are words filed in the database; no cut-off is given here.
# What was measured:
# HCT-116 = assay: Growth inhibition of human HCT-116 cells at 10 uM incubated for 24 hrs by MTT assay relative to control; type: functional; conditions: read-out: GI
# Procedure, shortened: (§1)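 Cells seeded at 1 × 10^4 per well, cultured overnight, then exposed to 10 μM compound or DMSO (negative control) for 24 h. After a PBS wash, MTT (2 mg/ml) was added for 4 h at 37°C and formazan dissolved in DMSO. OD read at 570 nm. Growth inhibition = 1 − (OD treated/OD control); at least three independent experiments.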
# KG-1 = assay: Growth inhibition of human KG-1 cells at 10 uM incubated for 24 hrs by MTT assay relative to control; type: functional; conditions: KG-1, 24 h; procedure, shortened: as §1
# A498 [1] = assay: Growth inhibition of human A498 cells at 10 uM incubated for 24 hrs by MTT assay relative to control; type: functional; conditions: read-out: GI; procedure, shortened: as §1
# CAKI-1 = assay: Growth inhibition of human CAKI-1 cells at 10 uM incubated for 24 hrs by MTT assay relative to control; type: functional; conditions: read-out: GI; procedure, shortened: as §1
# A498 [2] = assay: Antiproliferative activity against human A498 cells assessed as cell growth inhibition incubated for 24 hrs by MTT assay; type: functional, cell-based; conditions: A498, 24 h
# Histone deacetylase 2 [3] = biological target: T1, Histone deacetylase 2 (Homo sapiens, UniProt Q92769); assay: Inhibition of human full-length recombinant HDAC2 preincubated for 5 mins followed by HDAC substrate addition and further incubated for 45 mins by fluorescence microplate reader assay
# [4] = biological target: T2, Protein deacetylase HDAC6 (Homo sapiens, UniProt Q9UBN7); assay: Inhibition of human full-length recombinant HDAC6 preincubated for 5 mins followed by HDAC substrate addition and further incubated for 45 mins by fluorescence microplate reader assay
# T2 sequence (Q9UBN7 whole entry): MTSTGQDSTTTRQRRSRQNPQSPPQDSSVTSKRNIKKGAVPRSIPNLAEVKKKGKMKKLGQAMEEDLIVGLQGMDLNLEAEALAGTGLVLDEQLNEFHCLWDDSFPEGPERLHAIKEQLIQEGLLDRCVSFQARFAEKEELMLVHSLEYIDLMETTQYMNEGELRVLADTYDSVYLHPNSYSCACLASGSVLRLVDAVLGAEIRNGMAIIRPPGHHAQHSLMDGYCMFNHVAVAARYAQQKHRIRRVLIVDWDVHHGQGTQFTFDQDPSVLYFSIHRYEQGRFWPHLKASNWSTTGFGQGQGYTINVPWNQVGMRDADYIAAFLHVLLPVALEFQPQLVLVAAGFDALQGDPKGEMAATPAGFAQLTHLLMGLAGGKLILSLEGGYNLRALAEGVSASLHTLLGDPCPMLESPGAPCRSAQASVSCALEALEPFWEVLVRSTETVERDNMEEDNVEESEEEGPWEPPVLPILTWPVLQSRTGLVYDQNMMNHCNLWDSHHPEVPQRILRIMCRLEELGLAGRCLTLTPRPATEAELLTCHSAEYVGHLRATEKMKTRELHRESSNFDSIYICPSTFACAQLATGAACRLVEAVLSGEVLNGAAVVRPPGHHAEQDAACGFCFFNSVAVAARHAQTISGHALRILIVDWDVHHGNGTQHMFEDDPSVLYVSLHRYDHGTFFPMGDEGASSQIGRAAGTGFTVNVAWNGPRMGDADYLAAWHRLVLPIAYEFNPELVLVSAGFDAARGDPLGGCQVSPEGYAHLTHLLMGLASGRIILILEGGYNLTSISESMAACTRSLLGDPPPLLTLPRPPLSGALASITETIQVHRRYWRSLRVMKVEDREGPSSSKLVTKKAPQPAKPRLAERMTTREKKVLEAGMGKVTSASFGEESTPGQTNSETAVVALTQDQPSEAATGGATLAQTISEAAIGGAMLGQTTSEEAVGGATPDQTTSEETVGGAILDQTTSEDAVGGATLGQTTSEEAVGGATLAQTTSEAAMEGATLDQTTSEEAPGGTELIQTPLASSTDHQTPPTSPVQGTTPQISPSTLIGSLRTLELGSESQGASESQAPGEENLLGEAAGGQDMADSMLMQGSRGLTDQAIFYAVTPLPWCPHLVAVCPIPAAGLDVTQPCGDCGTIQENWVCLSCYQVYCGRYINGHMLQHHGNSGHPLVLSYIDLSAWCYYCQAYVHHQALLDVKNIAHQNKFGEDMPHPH
# Focal adhesion kinase 1 [5] = biological target: T3, Focal adhesion kinase 1 (Homo sapiens, UniProt Q05397); assay: Inhibition of FAK (unknown origin) by FRET-based Z'-Lyte assay
# Procedure, shortened: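 Recombinant FAK kinase activity measured with the FRET-based Z'-LYTE format; the same platform was used for a kinase panel (FAK, FLT, FRK, IGF-1R, BTK). IC50 values determined.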
# Target sequence in this assay (Q05397 whole entry): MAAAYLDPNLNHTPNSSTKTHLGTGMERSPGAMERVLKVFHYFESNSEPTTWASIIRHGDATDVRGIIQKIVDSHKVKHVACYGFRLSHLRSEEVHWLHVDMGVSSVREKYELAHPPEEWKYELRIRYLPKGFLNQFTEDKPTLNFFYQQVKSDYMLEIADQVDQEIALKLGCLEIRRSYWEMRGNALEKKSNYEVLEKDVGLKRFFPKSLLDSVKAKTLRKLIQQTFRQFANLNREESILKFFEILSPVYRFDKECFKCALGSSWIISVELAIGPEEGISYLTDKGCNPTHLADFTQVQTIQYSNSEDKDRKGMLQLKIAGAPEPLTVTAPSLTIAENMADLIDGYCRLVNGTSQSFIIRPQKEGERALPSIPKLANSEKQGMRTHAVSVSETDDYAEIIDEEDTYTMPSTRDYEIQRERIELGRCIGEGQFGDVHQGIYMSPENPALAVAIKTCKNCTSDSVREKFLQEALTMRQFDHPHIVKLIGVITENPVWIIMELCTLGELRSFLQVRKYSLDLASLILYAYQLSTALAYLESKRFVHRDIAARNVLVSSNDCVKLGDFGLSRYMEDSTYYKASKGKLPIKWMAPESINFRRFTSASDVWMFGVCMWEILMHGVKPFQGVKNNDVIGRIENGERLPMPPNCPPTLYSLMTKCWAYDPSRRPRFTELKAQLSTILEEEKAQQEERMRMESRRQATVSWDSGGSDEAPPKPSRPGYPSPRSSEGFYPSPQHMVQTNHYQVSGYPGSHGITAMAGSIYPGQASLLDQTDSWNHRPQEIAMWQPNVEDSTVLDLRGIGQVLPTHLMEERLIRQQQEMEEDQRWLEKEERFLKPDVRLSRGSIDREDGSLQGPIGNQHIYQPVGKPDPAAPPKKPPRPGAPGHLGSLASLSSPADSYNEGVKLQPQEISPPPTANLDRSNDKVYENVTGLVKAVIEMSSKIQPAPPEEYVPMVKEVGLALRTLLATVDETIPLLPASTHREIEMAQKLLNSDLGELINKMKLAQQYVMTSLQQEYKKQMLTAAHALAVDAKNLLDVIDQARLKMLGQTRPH
# Histone deacetylase 2 [6] = biological target: T1, Histone deacetylase 2; assay: Inhibition of HDAC2 in human CAKI-1 cells assessed as reduction in HDAC2 expression by Western blot analysis; type: cell-based
# Procedure, shortened: (§2)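 40 μg protein (Bradford) resolved by SDS-PAGE, transferred to PVDF, blocked 1 h in milk or BSA. Primary antibody overnight, HRP secondary 1 h, ECL detection; β-actin as loading control.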
# Focal adhesion kinase 1 [7] = biological target: T3, Focal adhesion kinase 1; assay: Inhibition of FAK in human A498 cells assessed as reduction in FAK phosphorylation by Western blot analysis; type: cell-based; procedure, shortened: as §2
# Target sequence in this assay (Q05397 2-1052 limits assumed): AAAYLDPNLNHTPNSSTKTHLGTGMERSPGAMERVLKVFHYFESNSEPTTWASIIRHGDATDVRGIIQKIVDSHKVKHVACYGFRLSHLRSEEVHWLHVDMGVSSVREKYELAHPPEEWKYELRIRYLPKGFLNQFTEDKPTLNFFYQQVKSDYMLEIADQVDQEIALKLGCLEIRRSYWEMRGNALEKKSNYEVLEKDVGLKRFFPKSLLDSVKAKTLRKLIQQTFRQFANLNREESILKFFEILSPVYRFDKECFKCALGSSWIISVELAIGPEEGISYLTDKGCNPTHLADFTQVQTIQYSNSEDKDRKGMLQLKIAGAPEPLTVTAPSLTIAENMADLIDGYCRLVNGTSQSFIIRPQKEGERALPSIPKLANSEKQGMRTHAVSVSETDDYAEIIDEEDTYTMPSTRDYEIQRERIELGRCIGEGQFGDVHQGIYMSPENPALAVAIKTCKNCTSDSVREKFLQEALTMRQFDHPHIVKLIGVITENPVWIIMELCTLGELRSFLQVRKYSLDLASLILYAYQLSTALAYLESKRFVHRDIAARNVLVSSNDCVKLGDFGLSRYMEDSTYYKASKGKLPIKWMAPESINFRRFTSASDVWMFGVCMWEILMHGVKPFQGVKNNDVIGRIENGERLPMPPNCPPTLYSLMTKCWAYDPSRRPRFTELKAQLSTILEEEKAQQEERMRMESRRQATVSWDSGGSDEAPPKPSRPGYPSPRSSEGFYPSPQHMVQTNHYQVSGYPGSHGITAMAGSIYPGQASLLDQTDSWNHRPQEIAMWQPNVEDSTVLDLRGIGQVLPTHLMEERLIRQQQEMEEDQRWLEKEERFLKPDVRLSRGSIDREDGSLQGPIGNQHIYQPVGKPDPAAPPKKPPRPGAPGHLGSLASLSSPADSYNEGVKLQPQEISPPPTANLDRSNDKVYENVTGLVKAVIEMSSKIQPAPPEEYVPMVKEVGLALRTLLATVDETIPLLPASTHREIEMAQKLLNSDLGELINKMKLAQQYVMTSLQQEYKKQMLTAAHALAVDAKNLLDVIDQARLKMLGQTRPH
# Focal adhesion kinase 1 [8] = biological target: T3, Focal adhesion kinase 1; assay: Inhibition of FAK in human CAKI-1 cells assessed as reduction in FAK phosphorylation by Western blot analysis; type: cell-based; procedure, shortened: as §2
# Target sequence in this assay (Q05397 2-1052 limits assumed): as above
# A498 [9] = assay: Induction of cell cycle arrest in human A498 cells assessed as accumulation at G2/M phase incubated for 24 hrs by propidium iodide based flow cytometry analysis (reference value: 18 %); type: functional
# Procedure, shortened: (§3)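 Cells at 1 × 10^5/mL treated with 0.75 or 1.5 μM compound or DMSO (negative control) for 24 h, harvested and washed in PBS. Fixed by dropwise ice-cold 80% ethanol with vortexing, held overnight, washed twice, PI-stained 20 min in the dark. Phase distribution read by flow cytometry.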
# Histone deacetylase 2 [10] = biological target: T1, Histone deacetylase 2; assay: Inhibition of HDAC2 in human A498 cells assessed as reduction in HDAC2 expression pretreated for 12 weeks followed by treatment for last 24 hrs by Western blot analysis; type: cell-based; conditions: time 85.0 day
# Focal adhesion kinase 1 [11] = biological target: T3, Focal adhesion kinase 1; assay: Inhibition of FAK in human A498 cells assessed as reduction in FAK phosphorylation pretreated for 12 weeks followed by treatment for last 24 hrs by Western blot analysis; type: cell-based; conditions: time 85.0 day
# Target sequence in this assay (Q05397 2-1052 limits assumed): as above
# [12] = biological target: Signal transducer and activator of transcription 3 (Homo sapiens) (UniProt P40763); assay: Inhibition of STAT3 activation in human A498 cells measured after 24 hrs by Western blot analysis; type: cell-based
# A498 [13] = assay: Induction of apoptosis in human A498 cells assessed as activation of caspase-8 measured after 24 hrs by ELISA relative to control; type: functional
# A498 [14] = assay: Induction of apoptosis in human A498 cells assessed as activation of caspase-3 measured after 24 hrs by ELISA relative to control; type: functional
# Procedure, shortened: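 A-498 lysates were assayed for active caspase-3 protein by ELISA. Samples or standards were incubated 2 h at room temperature, then caspase-3 (active) detection antibody for 1 h, anti-rabbit IgG-HRP for 30 min, and chromogen for 30 min. After the stop solution, the plate was read and values were taken from a fitted standard curve in pg/ml versus a negative control.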
# A498 [15] = assay: Induction of cell cycle arrest in human A498 cells assessed as decrease in cell population at G1 phase at 1.5 uM incubated for 24 hrs by propidium iodide based flow cytometry analysis; type: functional; procedure, shortened: as §3
# T1 sequence (Q92769 whole entry): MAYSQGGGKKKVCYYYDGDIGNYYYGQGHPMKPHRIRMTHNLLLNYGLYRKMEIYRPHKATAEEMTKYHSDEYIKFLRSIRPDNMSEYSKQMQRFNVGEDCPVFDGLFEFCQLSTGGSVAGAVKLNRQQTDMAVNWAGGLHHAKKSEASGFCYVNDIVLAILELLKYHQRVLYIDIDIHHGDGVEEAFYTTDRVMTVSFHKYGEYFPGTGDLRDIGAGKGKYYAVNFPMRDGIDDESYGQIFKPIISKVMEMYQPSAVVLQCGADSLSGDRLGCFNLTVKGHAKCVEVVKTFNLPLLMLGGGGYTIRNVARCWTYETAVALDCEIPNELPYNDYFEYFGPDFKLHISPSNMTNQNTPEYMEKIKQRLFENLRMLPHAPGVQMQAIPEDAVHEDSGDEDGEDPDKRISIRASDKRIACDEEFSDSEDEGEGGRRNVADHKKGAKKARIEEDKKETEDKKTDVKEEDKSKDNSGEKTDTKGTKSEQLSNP
# Signal transducer and activator of transcription 3 (Homo sapiens), sequence (P40763 whole entry): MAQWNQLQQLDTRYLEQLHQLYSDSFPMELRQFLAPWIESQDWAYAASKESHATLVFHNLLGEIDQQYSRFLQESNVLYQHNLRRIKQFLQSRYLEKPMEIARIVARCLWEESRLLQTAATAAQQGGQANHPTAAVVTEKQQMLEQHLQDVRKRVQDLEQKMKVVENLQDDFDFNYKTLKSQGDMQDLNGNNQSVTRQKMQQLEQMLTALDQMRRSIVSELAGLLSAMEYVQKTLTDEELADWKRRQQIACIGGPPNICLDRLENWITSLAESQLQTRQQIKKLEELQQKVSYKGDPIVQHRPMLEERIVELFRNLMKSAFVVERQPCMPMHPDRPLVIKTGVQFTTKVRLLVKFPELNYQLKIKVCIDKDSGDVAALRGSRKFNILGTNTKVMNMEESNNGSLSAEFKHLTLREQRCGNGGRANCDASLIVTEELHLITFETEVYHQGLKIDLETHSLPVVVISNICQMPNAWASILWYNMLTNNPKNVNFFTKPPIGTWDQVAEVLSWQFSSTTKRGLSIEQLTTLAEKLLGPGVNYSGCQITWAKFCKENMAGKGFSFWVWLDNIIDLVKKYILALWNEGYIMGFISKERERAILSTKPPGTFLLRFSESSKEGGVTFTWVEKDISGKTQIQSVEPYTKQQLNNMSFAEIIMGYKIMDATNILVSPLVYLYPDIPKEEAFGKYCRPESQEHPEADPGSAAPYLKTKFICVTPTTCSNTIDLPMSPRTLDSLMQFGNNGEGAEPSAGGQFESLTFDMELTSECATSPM
smiles,measurement,setting,value
Cn1c(SCCCCCC(=O)NO)nnc1-c1ccncc1,inhibition of growth at 10 µM,HCT-116,60.1%
same,inhibition in vitro at 10 µM,KG-1,84.2%
same,inhibition of growth at 10 µM,A498 [1],99.8%
same,inhibition of growth at 10 µM,CAKI-1,98.1%
same,IC50,A498 [2],950 nM
same,IC50,Histone deacetylase 2 [3],90 nM
same,IC50,[4],13900 nM
same,IC50,Focal adhesion kinase 1 [5],12.6 nM
same,inhibition,Histone deacetylase 2 [6],Active
same,inhibition,Focal adhesion kinase 1 [7],Active
same,inhibition,Focal adhesion kinase 1 [8],Active
same,Activity,A498 [9],65%
same,inhibition,Histone deacetylase 2 [10],Active
same,inhibition,Focal adhesion kinase 1 [11],Active
same,inhibition,[12],Active
same,fold change (FC),A498 [13],3
same,fold change (FC),A498 [14],11
same,Activity,A498 [15],Active
